Assay outcomes (PubChem BioAssay)
CSC inhib: cancer stem cell inhibition | cancer stem cell-like cells viability, luminescence | inhibition, % at 7.5 µM | 300,000 compounds, 1.1% hits | AID 2717; in the data active = inhibition above about 75%; tested in HMLE shEcad cells
Beta apoptosis: beta cell apoptosis inhibition | INS-1E cytokine-induced death, ATP luminescence, 48 h; percent of positive-control rescue, neutral wells zero | protection from apoptosis, % (no concentration beside the values) | 300,000 compounds, 0.8% hits;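 active = Every replicate reaches about 75%, or at least half do and their mean reaches it too, limit read from the data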;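 also: 0% = cytokine-treated negative control wells and 100% = positive control rescue; higher means more ATP so stronger rescue from cytokine killing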
UPR XBP1 act: activators of adaptive arm of unfolded protein response (XBP1) | CHO-XBP1 luciferase reporter, IRE1-XBP1 UPR activation, luminescence; percent of tunicamycin response, DMSO as zero | activation, % at 20 µM | 330,000 compounds, 0.33% hits | AID 463104;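 active = versus positive control, 20 µM dose yields 30% or more activation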;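 also: 100% = tunicamycin at 10 µg/mL and 0% = DMSO only wells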
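assay system = CHO-XBP1 luciferase reporter cells | amount = 1000 cells/well | buffer or medium = F12 plus 10% FBS | compound dosing = single point, 20 µM final compound, 1% DMSO | incubation = 16-18 h cell attachment at 37 °C, then 6 h compound exposure | detection = Steady-Glo luminescence read | controls = tunicamycin 10 µg/mL and vehicle-only wells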
T cruzi inh: blocks replication of Trypanosoma cruzi; AID 1885; T. cruzi beta-gal in NIH3T3, luminescence, 90 h; 300,000 compounds, 1.4% hits; inhibition, % (concentration not given with the values);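 active = mean inhibition across valid replicates above about 55%, limit read from the data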;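 also: signal also drops with host cell toxicity which is not excluded here; 0% = plate median of DMSO wells and 100% = zero luminescence signal; higher percent means less beta-gal luminescence so fewer parasites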
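Test system: β-gal T. cruzi (Tulahuen C4) inside NIH/3T3 cells / Quantity: 5,000 cells/well / Measured by: luminescence from GalScreen with 0.05% NP40, read after 60 min / Medium: DMEM plus 2% FBS / Measure: parasite load inhibition, % / Reagent: Tulahuen C4 trypomastigotes, 5000/well / Schedule: co-culture of at least 90 h after 3 h attachment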
Mdm2 MdmX PPI: inhibitors of human Mdm2/MdmX interaction; O15151+Q00987; 330,000 compounds, 3% hits; SaOS-2 split-luciferase Mdm2/MdmX complementation, luminescence; inhibition, % at 8 µM;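 active = inhibition of at least 50% at 8 µM in the primary screen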
UPR CHOP act: activators of apoptotic arm of unfolded protein response (CHOP); CHO-CHOP luciferase reporter, UPR activation, luminescence; percent of tunicamycin response over DMSO baseline; activation, % at 10 µM; AID 449763; 330,000 compounds, 0.34% hits;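 active = at 10 µM dose, activation of 40% or more, normalized to positive control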;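 also: 100% = tunicamycin at 10 µg/mL and 0% = DMSO alone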
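Test system: CHO CHOP reporter cells. Input: 500 CHO-CHOP cells per well. Medium: F12 with 10% FBS. Technique: luciferase luminescence. Measure: percent activation relative to tunicamycin control. Dosing: 10 µM compound, 0.5% DMSO. Timing: 16-18 h cell attachment, then 6 h compound exposure, 37 °C.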
Active calls of the source: *; x = no result given. Compounds with a hit are over-represented: about 5% of the library has one in this group of screens.

SMILES | CSC inhib | Beta apoptosis | UPR XBP1 act | T cruzi inh | Mdm2 MdmX PPI | UPR CHOP act
O=C(CSc1cccc[n+]1[O-])c1cc2ccccc2o1 | 19 | 2 | 3 | 60* | -23 | 1
CN(C)CCCN(C(=O)c1ccc(S(=O)(=O)N2CCc3ccccc32)cc1)c1nc2c(Cl)cccc2s1 | 50 | 0 | 5 | 55* | 30 | 4
CCOc1ccc(N=c2cc(-c3ccc(OC)cc3)oc3ccccc23)cc1 | 3 | 20 | 0 | 57* | 34 | 1
CN(C)S(=O)(=O)c1cccc(NC(=O)c2cc(=O)[nH]c(=O)[nH]2)c1 | -15 | 1 | 4 | -8 | 7 | 2
Clc1ccc(C[n+]2cc(-c3ccccc3)n3c2CCC3)cc1Cl | -4 | 17 | -6 | 59* | 5 | 1
Cc1ccc(C)c2[nH]c(=O)c(CN(Cc3ccco3)C(=O)Nc3ccccc3)cc12 | -6 | 5 | -2 | 17 | 19 | 0
COc1ccc(C(=O)N/C(=C\c2cn(S(=O)(=O)N(C)C)c3ccccc23)C(=O)N2CCN(C)CC2)cc1 | -2 | -15 | -2 | 6 | 5 | 1
Cc1ccc(CCNC(=O)CN2C(=O)COc3ccccc32)cc1 | -5 | 3 | -3 | 67* | 29 | -2
Cc1c(-c2ccccc2)nc(N)c(C#N)c1-c1cccnc1 | -5 | 0 | 2 | -5 | 26 | -2
CC(C)Cn1c(N)c(C(=O)CSc2nc3ccccc3c(=O)n2CCCN2CCOCC2)c(=O)n(C)c1=O | -7 | -2 | -2 | 55* | 19 | 0
CCOc1cc(CNc2nn[nH]n2)ccc1OCC(=O)NC(C)(C)C | 0 | 0 | 0 | 0 | 10 | 0
C=CCOc1ccc(C=Nc2ccc(C)c(Cl)c2)c(O)c1 | 0 | -7 | 0 | -6 | 17 | 1
CCN(Cc1ccccc1)C(c1ccc(C(F)(F)F)cc1)c1nnnn1C(C)(C)C (centres undefined) | 24 | 106* | -6 | 48 | 16 | 6
CS(=O)(=O)N1N=C(c2cccs2)CC1c1ccccc1O (centres undefined) | -11 | -2 | -2 | -16 | 18 | 2
CC1CN(CCCCOc2cccc(Oc3ccccc3)c2)CC(C)O1 (centres undefined) | 195* | -2 | -2 | 56* | 9 | 0
CCCCCNc1nc(-c2ccccc2)nc(-n2ccnc2)n1 | -3 | 5 | 0 | 62* | 27 | 3
CCOC(=O)C(C)Oc1ccc(OCc2ccccc2)cc1 (centres undefined) | x | -4 | 1 | -7 | 21 | -1
COc1ccc(C(=O)Nc2cc(C)on2)c(OC)c1 | -9 | x | -3 | -4 | -58 | 7
c1ccc(-c2ccc(OCCCNC3CCCC3)cc2)cc1 | -21 | x | 2 | 60* | 15 | 1
C#CCOCCOCCOCCNc1nc(N2CCN(C(=O)CCCCCCCCCCNC(=O)[C@H](CCCCN)n3cc(CCO)nn3)CC2)nc(N2CCN(C(=O)CCCCCCCCCCNC(=O)[C@H](CCCCN)n3cc(C[C@@H](C)CC)nn3)CC2)n1 | 95* | 83* | 2 | x | 26 | 2
Cn1c(=O)c(NCCO)c2c3c(cccc31)C(=O)c1ccccc1-2 | 5 | -7 | -1 | 9 | -3 | -3
Cc1cccc(C)c1NC(=S)N/N=C/c1ccc(OCCC(C)C)cc1 | 12 | x | 1 | 63* | 26 | -1
O=C(c1ccc(S(=O)(=O)c2ccc(Cl)cc2)cc1)N1CCOCC1 | -4 | -11 | -3 | -3 | -34 | 0
CCCCCCC[N+](CC)(CC)CCCCc1ccc(Cl)cc1 | 7 | 114* | -5 | x | 36 | 2
O=C(O)/C=C\c1cc2c(cc1[N+](=O)[O-])OCO2 | 7 | -8 | 17 | -7 | -6 | 8
SMILES | CSC inhib | Beta apoptosis | UPR XBP1 act | T cruzi inh | Mdm2 MdmX PPI | UPR CHOP act
CCOC(=O)c1ccc(NC(=O)CC2S/C(=N/N=C/c3c[nH]c4ccccc34)NC2=O)cc1 (centres undefined) | 88* | -6 | 3 | 3 | 35 | 2
CC(C)c1ccc(CNc2ncccn2)cc1 | -3 | -6 | 1 | -8 | -20 | 3
CCCCN=C(NNc1ccc(Br)cc1)C(=O)OCC | 136* | -7 | 0 | 4 | 0 | 0
Cc1ccc(C)c(NC(=S)N2CCN(c3cccc(C(F)(F)F)c3)CC2)c1 | 1 | -7 | -3 | 8 | 16 | -1
CCn1c(SCC(=O)NC2CCCCC2)nnc1-c1ccco1 | x | -3 | -3 | 3 | -6 | 0
CC1CC(C)CN(C(=O)c2cc3cc(Br)cc(Br)c3o2)C1 (centres undefined) | 89* | 9 | 4 | 28 | -88 | 5
COC(=O)c1c(C)oc2ccc(N(C(=O)c3ccncc3)S(=O)(=O)c3ccc(C)cc3C)cc12 | -10 | 100* | 2 | -50 | 33 | 7
CC(NC(=O)C1CCN(S(=O)(=O)c2ccc3c(c2)NC(=O)CO3)CC1)c1ccccc1 (centres undefined) | -17 | -6 | -2 | -10 | 17 | 2
CCN(C(=O)COC(=O)c1c(-c2ccccc2)noc1C)c1c(N)n(Cc2ccccc2)c(=O)[nH]c1=O | x | -5 | -3 | -1 | 3 | -1
COc1ccc(-c2csc(NC(=O)CCS(=O)(=O)c3ccccc3)n2)c(OC)c1 | 13 | 5 | -1 | -6 | 46 | 2
CSc1ncccc1C(=O)NC(C)CCc1ccccc1 (centres undefined) | -14 | -6 | -1 | -17 | 9 | 0
Cc1nn(Cc2ccccc2)c(Cl)c1C(=O)NCc1ccco1 | -9 | -1 | -2 | -1 | -25 | 0
COc1ccc(-c2cc(C3CCN(Cc4ccc([N+](=O)[O-])cc4)CC3)[nH]n2)cc1 | 37 | 5 | -4 | 85* | 40 | -2
C#CCOCCOCCOCCNc1nc(N2CCN(C(=O)CCCCCCCCCCNC(=O)[C@H](CCCCN)n3cc(C)nn3)CC2)nc(N2CCN(C(=O)CCCCCCCCCCNC(=O)[C@H](CCCN=C(N)N)n3cc(C[C@@H](C)CC)nn3)CC2)n1 | 168* | 100* | 8 | x | 1 | -1
C#CCOCCOCCOCCNc1nc(N2CCN(C(=O)CCCCCCCCCCNC(=O)[C@H](CCCN=C(N)N)n3cc(C[C@@H](C)CC)nn3)CC2)nc(N2CCN(C(=O)CCCCCCCCCCNC(=O)[C@@H]([C@H](C)CC)n3cc(CCCCCN)nn3)CC2)n1 | 168* | 107* | 14 | x | 43 | 19
Cc1nn(CC(=O)NCCCN2CCN(C)CC2)c(=O)c2cc(-c3ccccc3)nn12 | 39 | -4 | 0 | -3 | 7 | 1
O=C(Nc1ccc(F)cc1)c1cccnc1 | 8 | 76* | -3 | -18 | 16 | 0
N#Cc1c(-c2ccccc2)cc(-c2ccccc2)nc1SCCC(=O)O | 75* | -2 | -2 | 31 | 41 | -4
COCCCNC(=O)Cn1nnc(-c2ccc(NC(=O)c3cccnc3)cc2)n1 | -11 | 97* | -2 | -6 | 16 | 1
O=C(Nc1cccc(F)c1)N1CC=C(c2ccc(Cl)cc2)CC1 | 20 | x | -1 | 55* | -35 | -1
COc1ccccc1C(=O)Nn1c(C2CCC2)nc2ccccc2c1=O | x | -2 | 0 | 56* | -8 | 0
